# Published values from different studies.
# Compare with care: the assays were run in different laboratories.
# CYP2C19: Cytochrome P450 2C19 (CYP2C19, Homo sapiens, UniProt P33261)
Compound,target or system,assay,system,setting,endpoint,value
COC(=O)C1CCN(C(=O)c2ccc(N(Cc3ccccc3)Cc3cnc4nc(N)nc(N)c4n3)cc2)CC1,CYP2C19,"enzyme activity, inhibitor, luciferase",,10 µM,inhibition,107%
COc1cc2c3c(n(CCCN4CCOCC4)c(=O)c2cc1OC)-c1cc2c(cc1C3=O)OCO2,,,"male beagle dog, plasma","intravenous, 10 mg/m², infusion",Cmax,106 ng/mL
N=C(N)NCc1ccc(NC(=O)c2ccc(C(=O)Nc3ccc(C4=CCN(C(=N)N)CC4)cn3)cc2)cc1,NIH3T3,"cell growth or viability, MTS",,24 h,CC50,544 µM
[11CH3]Oc1cccc(CCc2cc(O)c(=O)[nH]n2)c1,"ATP-dependent translocase ABCB1 (Abcb1a, Mus musculus, UniProt P21447)",,"mouse, brain",5 min,tracer uptake,0.43 %ID/g
COC(=O)C1CCN(C(=O)c2ccc(NCc3cnc4nc(N)nc(N)c4n3)cn2)CC1,CYP2C19,"enzyme activity, inhibitor, luciferase",,10 µM,inhibition,-1.34%
N=C(N)N1CC=C(c2ccc(NC(=O)c3ccc(C4=CCN(C(=N)N)CC4)cc3)cc2)CC1,NIH3T3,"cell growth or viability, MTS",,24 h,CC50,41 µM
CCOC(=O)C1CCCN1C(=O)c1ccc(NCc2cnc3nc(N)nc(N)c3n2)cc1 (stereo not shown),CYP2C19,"enzyme activity, inhibitor, luciferase",,10 µM,inhibition,-16.2%
C[C@@H]1C[C@H](c2ccc(Br)cc2)c2c(cc3ccccn23)C(=O)O1 (racemic),HFF-1,"cell growth or viability, resazurin",,72 h,CC50,0.92 µM
COC(=O)C1CCN(C(=O)c2ccc(N(CCO)Cc3cnc4nc(N)nc(N)c4n3)cc2)CC1,CYP2C19,"enzyme activity, inhibitor, luciferase",,10 µM,inhibition,-24.5%
O=C(Nc1c2c(cc3c1CCC3)CCC2)NS(=O)(=O)/C=C/c1nccs1,CYP2C19,"enzyme activity, inhibitor","human, liver microsomes","10 µM, pH 7.4",inhibition,10.7%
C[C@@H](Cn1ccc(-c2ccc(C#N)c(Cl)c2)n1)NC(=O)c1cc([C@@H](C)O)[nH]n1,"UDP-glucuronosyltransferase 1A4 (UGT1A4, Homo sapiens, UniProt P22310)","enzyme activity, inhibitor","human, liver microsomes",,IC50,> 100 µM
N=C(N)NCc1ccc(NC(=O)C23CCC(C(=O)Nc4ccc(C5=CCN(C(=N)N)CC5)cc4)(CC2)CC3)cc1,NIH3T3,"cell growth or viability, MTS",,24 h,CC50,439 µM
C=CC(=O)N1CC2CC(n3nc(-c4ccc(C(=O)Nc5ccccn5)cc4)c4c(N)ncnc43)CC2C1 (stereo not shown),,,"male Wistar rat, plasma","oral, 10 mg/kg",Tmax,2 h
